Data as given in ChEMBL document CHEMBL3297654, “Synthesis, antimicrobial and cytotoxic activities, and structure-activity relationships of gypsogenin derivatives against human cancer cells” (Eur J Med Chem, 2014).
Calls of active or inactive are those of the source. The rule behind the calls is not given here.

Assays:
Nakaseomyces glabratus = assay: Antimicrobial activity against Candida glabrata assessed as zone of inhibition at 100 mg for 24 hrs at 30 degC by disk diffusion test; assay type: functional, organism-based
Method in brief: (§1)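 Yeast well-diffusion assay on Mueller Hinton agar following NCCLS disc susceptibility procedure. Compound stocks were 1000 µg/mL in DMSO. Yeast broth cultures (18–24 h) were adjusted to 0.5 McFarland, about 1×10^6 cells/mL. A 6 mm well was loaded with 30 µL compound. Plates were incubated at 30 °C for 24 h, and inhibition zones were measured in mm. C. glabrata and C. tropicalis were precultured in malt extract broth.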

Candida tropicalis = assay: Antimicrobial activity against Candida tropicalis assessed as zone of inhibition at 100 mg for 24 hrs at 30 degC by disk diffusion test; assay type: functional, organism-based; method in brief: as §1
Saccharomyces cerevisiae = assay: Antimicrobial activity against Saccharomyces cerevisiae ATCC 9763 assessed as zone of inhibition at 100 mg for 24 hrs at 30 degC by disk diffusion test; assay type: functional, organism-based; method in brief: as §1
Cyberlindnera jadinii = assay: Antimicrobial activity against Candida utilis ATCC 9950 assessed as zone of inhibition at 100 mg for 24 hrs at 30 degC by disk diffusion test; assay type: functional, organism-based; method in brief: as §1
MCF7 [1] = assay: Induction of necrosis in human MCF7 cells at 0.5 uM after 48 hrs by Hoechst 33258/propidium iodide staining based phase contrast microscopic analysis; assay type: functional
Method in brief: (§2)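 Cells in 48-well plates treated with 0.5, 10, 20 or 40 µM for 24 and 48 h. Values are read at 48 h, 20 µM for test agents and 0.5 µM for controls. Staining is Hoechst 33258/propidium iodide double staining with fluorescence microscopy. Blue nuclei are viable or early-to-mid apoptotic, and pink nuclei are late apoptotic or necrotic. Apoptosis and necrosis are scored from chromatin condensation as % of cells. Cells are grown at 37 °C in 5% CO2 in RPMI, DMEM or McCoy's 5A with 10–15% heat-inactivated FCS.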

Caco-2 [2] = assay: Antiproliferative activity against human Caco2 cells after 24 and 72 hrs by MTT assay; assay type: functional, cell-based
Method in brief: (§3)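 ATCC human cell lines are kept in RPMI, DMEM or McCoy's 5A with 10–15% heat-inactivated FCS at 37 °C and 5% CO2. They are seeded at 1×10^4–1×10^5 cells/mL in 48-well plates and exposed to 0.5, 10, 20 or 40 µM. Viability is read by MTT (590 nm) at 24 and 72 h. Growth is expressed relative to untreated cells and IC50 is fitted, in triplicate.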

HT-29 [3] = assay: Antiproliferative activity against human HT-29 cells after 24 and 72 hrs by MTT assay; assay type: functional, cell-based; method in brief: as §3
SAOS-2 [4] = assay: Induction of necrosis in human Saos2 cells at 0.5 uM after 48 hrs by Hoechst 33258/propidium iodide staining based phase contrast microscopic analysis; assay type: functional; method in brief: as §2
HT-29 [5] = assay: Induction of necrosis in human HT-29 cells at 0.5 uM after 48 hrs by Hoechst 33258/propidium iodide staining based phase contrast microscopic analysis; assay type: functional; method in brief: as §2
HeLa [6] = assay: Induction of necrosis in human HeLa cells at 0.5 uM after 48 hrs by Hoechst 33258/propidium iodide staining based phase contrast microscopic analysis; assay type: functional; method in brief: as §2
[7] = Antiproliferative activity against human Saos2 cells after 24 and 72 hrs by MTT assay; assay type: functional, cell-based; settings: SAOS-2; method in brief: as §3
HeLa [8] = assay: Antiproliferative activity against human HeLa cells after 24 and 72 hrs by MTT assay; assay type: functional, cell-based; method in brief: as §3
Caco-2 [9] = assay: Induction of necrosis in human Caco2 cells at 0.5 uM after 48 hrs by Hoechst 33258/propidium iodide staining based phase contrast microscopic analysis; assay type: functional; method in brief: as §2
Caco-2 [10] = assay: Induction of apoptosis in human Caco2 cells at 0.5 uM after 48 hrs by Hoechst 33258/propidium iodide staining based phase contrast microscopic analysis; assay type: functional; method in brief: as §2
HL-60 [11] = assay: Induction of apoptosis in human HL60 cells at 0.5 uM after 48 hrs by Hoechst 33258/propidium iodide staining based phase contrast microscopic analysis; assay type: functional; method in brief: as §2
HL-60 [12] = assay: Induction of necrosis in human HL60 cells at 0.5 uM after 48 hrs by Hoechst 33258/propidium iodide staining based phase contrast microscopic analysis; assay type: functional; method in brief: as §2
HT-29 [13] = assay: Induction of apoptosis in human HT-29 cells at 0.5 uM after 48 hrs by Hoechst 33258/propidium iodide staining based phase contrast microscopic analysis; assay type: functional; method in brief: as §2
MCF7 [14] = assay: Antiproliferative activity against human MCF7 cells after 24 and 72 hrs by MTT assay; assay type: functional, cell-based; method in brief: as §3
SAOS-2 [15] = assay: Induction of apoptosis in human Saos2 cells at 0.5 uM after 48 hrs by Hoechst 33258/propidium iodide staining based phase contrast microscopic analysis; assay type: functional; method in brief: as §2
MCF7 [16] = assay: Induction of apoptosis in human MCF7 cells at 0.5 uM after 48 hrs by Hoechst 33258/propidium iodide staining based phase contrast microscopic analysis; assay type: functional; method in brief: as §2
HeLa [17] = assay: Induction of apoptosis in human HeLa cells at 0.5 uM after 48 hrs by Hoechst 33258/propidium iodide staining based phase contrast microscopic analysis; assay type: functional; method in brief: as §2
HL-60 [18] = assay: Antiproliferative activity against human HL60 cells after 24 and 72 hrs by MTT assay; assay type: functional, cell-based; method in brief: as §3
Bacillus thuringiensis = assay: Antimicrobial activity against Bacillus thuringiensis assessed as zone of inhibition at 10 mg for 24 hrs at 30 degC by disk diffusion test; assay type: functional, organism-based
Method in brief: (§4)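 Well diffusion on Mueller Hinton agar per NCCLS disc susceptibility tests. DMSO stocks were 1000 µg/mL. Bacterial broth cultures (18–24 h) were adjusted to 0.5 McFarland, about 1×10^8 cells/mL. A 6 mm well received 30 µL compound. Incubation was 24 h at 30 °C, and zone diameters were read in mm. B. thuringiensis was a fecal clinical isolate grown in nutrient broth.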

Bacillus cereus = assay: Antimicrobial activity against Bacillus cereus ATCC 11778 assessed as zone of inhibition at 10 mg for 24 hrs at 30 degC by disk diffusion test; assay type: functional, organism-based; method in brief: as §4
Bacillus subtilis [19] = assay: Antimicrobial activity against Bacillus subtilis ATCC 6633 assessed as zone of inhibition at 10 mg by disk diffusion test; assay type: functional, organism-based
Proteus vulgaris = assay: Antimicrobial activity against Proteus vulgaris ATCC 33420 assessed as zone of inhibition at 10 mg by disk diffusion test; assay type: functional, organism-based
Pseudomonas aeruginosa = assay: Antimicrobial activity against Pseudomonas aeruginosa ATCC 35032 assessed as zone of inhibition at 10 mg for 24 hrs at 37 degC by disk diffusion test; assay type: functional, organism-based
Method in brief: (§5)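 Agar well diffusion following NCCLS disc susceptibility guidance. Compounds were held as 1000 µg/mL stocks in DMSO. Broth cultures (18–24 h) were adjusted to 0.5 McFarland (1×10^8 cells/mL) and spread on Mueller Hinton agar. A 6 mm well was cut and filled with 30 µL compound. Plates were incubated 24 h at 37 °C, and the inhibition zone diameter was measured in mm.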

Enterococcus faecalis [20] = assay: Antimicrobial activity against Enterococcus faecalis ATCC 29212 assessed as zone of inhibition at 10 mg for 24 hrs at 37 degC by disk diffusion test; assay type: functional; method in brief: as §5
[21] = tested on: Staphylococcus epidermidis; assay: Antimicrobial activity against Staphylococcus epidermidis ATCC 12228 assessed as zone of inhibition at 10 mg for 24 hrs at 37 degC by disk diffusion test; assay type: functional
Micrococcus luteus [22] = assay: Antimicrobial activity against Micrococcus luteus ATCC 9341 assessed as zone of inhibition at 10 mg for 24 hrs at 30 degC by disk diffusion test; assay type: functional
Escherichia coli = assay: Antimicrobial activity against Escherichia coli ATCC 25922 assessed as zone of inhibition at 10 mg for 24 hrs at 37 degC by disk diffusion test; assay type: functional, organism-based
Klebsiella pneumoniae = assay: Antimicrobial activity against Klebsiella pneumoniae ATCC 13882 assessed as zone of inhibition at 10 mg for 24 hrs at 37 degC by disk diffusion test; assay type: functional, organism-based; method in brief: as §5
Salmonella typhimurium = assay: Antimicrobial activity against Salmonella typhimurium ATCC 14028 assessed as zone of inhibition at 10 mg for 24 hrs at 37 degC by disk diffusion test; assay type: functional; settings: Salmonella enterica subsp. enterica serovar Typhimurium
Staphylococcus aureus = assay: Antimicrobial activity against Staphylococcus aureus ATCC 25923 assessed as zone of inhibition at 10 mg for 24 hrs at 37 degC by disk diffusion test; assay type: functional
Micrococcus luteus [23] = assay: Antimicrobial activity against Micrococcus luteus ATCC 9341 assessed as zone of inhibition at 15 mg for 24 hrs at 30 degC by disk diffusion test; assay type: functional; settings: ATCC 9341, 24 h, read-out: DIZ
Bacillus subtilis [24] = assay: Antimicrobial activity against Bacillus subtilis ATCC 6633 assessed as zone of inhibition at 15 mgby disk diffusion test; assay type: functional
Enterococcus faecalis [25] = assay: Antimicrobial activity against Enterococcus faecalis ATCC 29212 assessed as zone of inhibition at 15 mg for 24 hrs at 37 degC by disk diffusion test; assay type: functional, organism-based

Question: Which inhibition zone (IZ) (Nakaseomyces glabratus) does the source give for NYSTATIN here?
Answer: 16 mm

Question: And the inhibition zone (IZ) (Candida tropicalis)?
Answer: 15 mm

Question: And the inhibition zone (IZ) (Saccharomyces cerevisiae)?
Answer: 15 mm

Question: And the inhibition zone (IZ) (Cyberlindnera jadinii)?
Answer: 21 mm

Question: With `CC(=O)O[C@H]1C(=O)[C@@]2(C)[C@H]([C@H](OC(=O)c3ccccc3)[C@]3(O)C[C@H](OC(=O)[C@H](O)[C@@H](NC(=O)c4ccccc4)c4ccccc4)C(C)=C1C3(C)C)[C@]1(OC(C)=O)CO[C@@H]1C[C@@H]2O` [PACLITAXEL] as the compound, how does the Activity (MCF7 [1]) read?
Answer: 1%

Question: And the IC50 (Caco-2 [2])?
Answer: 310 nM

Question: And the IC50 (HT-29 [3])?
Answer: 290 nM

Question: And the Activity (SAOS-2 [4])?
Answer: 1%

Question: And the Activity (HT-29 [5])?
Answer: 2%

Question: And the Activity (HeLa [6])?
Answer: 2%

Question: What about the IC50 [7] of the same compound?
Answer: 350 nM

Question: What about the IC50 (HeLa [8]) of the same compound?
Answer: 290 nM

Question: What about the Activity (Caco-2 [9]) of the same compound?
Answer: 2%

Question: And the Activity (Caco-2 [10])?
Answer: 52%

Question: What about the Activity (HL-60 [11]) of the same compound?
Answer: 53%

Question: What about the Activity (HL-60 [12]) of the same compound?
Answer: 0%

Question: What about the Activity (HT-29 [13]) of the same compound?
Answer: 52%

Question: What about the IC50 (MCF7 [14]) of the same compound?
Answer: 330 nM

Question: And the Activity (SAOS-2 [15])?
Answer: 42%

Question: And the Activity (MCF7 [16])?
Answer: 50%

Question: What about the Activity (HeLa [17]) of the same compound?
Answer: 44%

Question: What about the IC50 (HL-60 [18]) of the same compound?
Answer: 320 nM

Question: Which inhibition zone (IZ) (Bacillus thuringiensis) does the source give for GENTAMICIN here?
Answer: 21 mm

Question: What about the inhibition zone (IZ) (Bacillus cereus) of the same compound?
Answer: 24 mm

Question: What about the inhibition zone (IZ) (Bacillus subtilis [19]) of the same compound?
Answer: 20 mm

Question: And the inhibition zone (IZ) (Proteus vulgaris)?
Answer: 24 mm

Question: And the inhibition zone (IZ) (Pseudomonas aeruginosa)?
Answer: 20 mm

Question: What about the inhibition zone (IZ) (Enterococcus faecalis [20]) of the same compound?
Answer: 11 mm

Question: And the inhibition zone (IZ) [21]?
Answer: 17 mm

Question: What about the inhibition zone (IZ) (Micrococcus luteus [22]) of the same compound?
Answer: 15 mm

Question: What about the inhibition zone (IZ) (Escherichia coli) of the same compound?
Answer: 21 mm

Question: What about the inhibition zone (IZ) (Klebsiella pneumoniae) of the same compound?
Answer: 19 mm

Question: What about the inhibition zone (IZ) (Salmonella typhimurium) of the same compound?
Answer: 16 mm

Question: And the inhibition zone (IZ) (Staphylococcus aureus)?
Answer: 20 mm

Question: With `CC[C@H]1OC(=O)[C@H](C)[C@@H](O[C@H]2C[C@@](C)(OC)[C@@H](O)[C@H](C)O2)[C@H](C)[C@@H](O[C@@H]2O[C@H](C)C[C@H](N(C)C)[C@H]2O)[C@](C)(O)C[C@@H](C)C(=O)[C@H](C)[C@@H](O)[C@]1(C)O` [ERYTHROMYCIN] as the compound, how does the zone of inhibition at 15000 µg/disc (Micrococcus luteus [23]) read?
Answer: 30 mm

Question: What about the “diameter of the inhibition zone (DIZ)” value (Bacillus subtilis [24]) of the same compound?
Answer: 25 mm

Question: What about the “diameter of the inhibition zone (DIZ)” value (Enterococcus faecalis [25]) of the same compound?
Answer: inactive
